Results: ChEMBL document CHEMBL1157714, “Synthesis, anti-HIV and anti-oxidant activities of caffeoyl 5,6-anhydroquinic acid derivatives” (Bioorg Med Chem, 2010)
Values after ≈ are worked out from the molar mass of the structure shown.

Columns and labels:
[1] = system: Radical scavenging activity; assay: Antioxidant activity assessed as DPPH radical scavenging activity; format: functional
Summary of the method: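 Each well held 10 µl compound in DMSO plus 190 µl of 0.1 mM DPPH in ethanol. After 20 min at rt, absorbance was read at 540 nm. Effective rate % was computed, each compound was tested at 4 concentrations, and EC50 was derived from a plot of effective rate % against concentration.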

MT4 = assay: Cytotoxicity against human MT4 cells after 5 days; format: cell-based; conditions: mt4, 120 h
Summary of the method: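 Over a 5-day culture in RPMI-1640 with graded compound concentrations, MT-4 cell growth was checked by optical microscopy. The cytotoxic concentration (CC) was the concentration that reduced MT-4 viability.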

[2] = Antioxidant activity assessed as SOD-like activity by WST1 assay; format: functional
Summary of the method: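 SOD Assay Kit-WST in 96-well plates. Compound in DMSO was mixed with WST working solution, and the reaction was started with xanthine oxidase. After 20 min at 37 °C, absorbance was read at 450 nm. Inhibition % was corrected with three blanks (DMSO, no enzyme, DMSO plus buffer). Four concentrations were tested, and IC50 was taken from the inhibition-concentration plot.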

[3] = system: Human immunodeficiency virus 1; assay: Antiviral activity against HIV1 3B infected in human MT4 cells after 5 days; format: functional
Summary of the method: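 MT-4 cells were infected 1 h with HIV-1 (HTLV-IIIB) at TCID50 0.001/cell, resuspended at 1 × 10⁵ cells/ml in RPMI-1640, and cultured 5 days with graded compound concentrations. Infected and uninfected controls had no compound. On day 5, the concentration fully preventing the virus-induced cytopathic effect was read by optical microscopy.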

Row | Compound | EC50 [1] | CC100 (MT4) | IC50 [2] | IC100 [3]
1 | CC[C@@H]1OC(=O)[C@]2(C[C@@H](O)[C@H](O)[C@H](OC(=O)/C=C/c3ccc(O)c(O)c3)C2)O1 | 19 µg/mL (≈ 48.2 µM) | > 12.5 µg/mL | 1 µg/mL (≈ 2.54 µM) | –
2 | CC(=O)Oc1ccc(/C=C/C(=O)O[C@@H]2C=C[C@@]3(C[C@H]2OC(=O)/C=C/c2ccc(OC(C)=O)c(OC(C)=O)c2)OC(C)(C)OC3=O)cc1OC(C)=O | > 50 µg/mL | > 6.25 µg/mL | 6.3 µg/mL (≈ 8.92 µM) | –
3 | CC1(C)O[C@H]2C=C[C@@]3(C[C@H]2O1)OC(C)(C)OC3=O | > 50 µg/mL | > 100 µg/mL | 90 µg/mL (≈ 354 µM) | –
4 | O=C(/C=C/c1ccc(O)c(O)c1)O[C@@H]1C[C@](O)(C(=O)O)C[C@@H](OC(=O)/C=C/c2ccc(O)c(O)c2)[C@H]1O | 16 µg/mL (≈ 31 µM) | > 50 µg/mL | 2.3 µg/mL (≈ 4.45 µM) | 12.5 µg/mL
5 | COC(=O)[C@@]1(O)C[C@@H](O)[C@H](O)[C@H](OC(=O)/C=C/c2ccc(O)c(O)c2)C1 | 20 µg/mL (≈ 54.3 µM) | > 25 µg/mL | 1.4 µg/mL (≈ 3.8 µM) | –
6 | CC(=O)Oc1ccc(/C=C/C(=O)O[C@@H]2C=C[C@@]3(C[C@H]2O)OC(C)(C)OC3=O)cc1OC(C)=O | > 50 µg/mL | – | 2.9 µg/mL (≈ 6.3 µM) | –
7 | CCCCCC1(CCCCC)OC(=O)[C@]2(C[C@@H](O)[C@H](O)[C@H](OC(=O)/C=C/c3ccc(O)c(O)c3)C2)O1 | 28 µg/mL (≈ 55.3 µM) | > 12.5 µg/mL | 2.9 µg/mL (≈ 5.72 µM) | –
8 | O=C(/C=C/c1ccc(O)c(O)c1)O[C@@H]1C=C[C@@](O)(C(=O)O)C[C@H]1OC(=O)/C=C/c1ccc(O)c(O)c1 | 11 µg/mL (≈ 22.1 µM) | > 25 µg/mL | 1.9 µg/mL (≈ 3.81 µM) | 6.25 µg/mL
9 | O=C(/C=C/c1ccc(O)c(O)c1)O[C@@H]1C[C@@](O)(C(=O)O)C[C@@H](O)[C@@H]1O | 17 µg/mL (≈ 48 µM) | – | 1.5 µg/mL (≈ 4.23 µM) | –
10 | CCC1(CC)OC(=O)[C@]2(C[C@@H](O)[C@H](O)[C@H](OC(=O)/C=C/c3ccc(O)c(O)c3)C2)O1 | 29 µg/mL (≈ 68.7 µM) | > 25 µg/mL | 2 µg/mL (≈ 4.73 µM) | –
11 | CC1(C)OC(=O)[C@]2(C[C@@H](O)[C@H](O)[C@H](OC(=O)/C=C/c3ccc(O)c(O)c3)C2)O1 | 8 µg/mL (≈ 20.3 µM) | > 50 µg/mL | 1.6 µg/mL (≈ 4.06 µM) | 25 µg/mL
12 | CC1(C)OC(=O)[C@@]2(C=C[C@@H](O)[C@H](OC(=O)/C=C/c3ccc(O)c(O)c3)C2)O1 | 20 µg/mL (≈ 53.1 µM) | > 100 µg/mL | 1.5 µg/mL (≈ 3.99 µM) | 50 µg/mL
13 | O=C(/C=C/c1ccc(O)c(O)c1)O[C@@H]1C=C[C@@](O)(C(=O)O)C[C@H]1O | 15 µg/mL (≈ 44.6 µM) | > 25 µg/mL | 0.7 µg/mL (≈ 2.08 µM) | –
14 | CC1(C)OC(=O)[C@@]2(C=C[C@@H](OC(=O)/C=C/c3ccc(O)c(O)c3)[C@H](OC(=O)/C=C/c3ccc(O)c(O)c3)C2)O1 | 20 µg/mL (≈ 37.1 µM) | > 25 µg/mL | 2 µg/mL (≈ 3.71 µM) | –
15 | CC1(C)OC(=O)[C@@]2(C=C[C@@H](O)[C@H](O)C2)O1 | > 50 µg/mL | > 100 µg/mL | > 100 µg/mL | –
16 | CCCC1(CCC)OC(=O)[C@]2(C[C@@H](O)[C@H](O)[C@H](OC(=O)/C=C/c3ccc(O)c(O)c3)C2)O1 | 30 µg/mL (≈ 66.6 µM) | > 25 µg/mL | 2 µg/mL (≈ 4.44 µM) | –
17 | O=C(/C=C/c1ccc(O)c(O)c1)O[C@@H]1C[C@](O)(C(=O)O)C=C[C@H]1O | 16 µg/mL (≈ 47.6 µM) | > 25 µg/mL | 0.5 µg/mL (≈ 1.49 µM) | –
18 | CC1(C)O[C@H]2[C@H](O)C[C@@]3(C[C@H]2O1)OC(C)(C)OC3=O [QUINIC ACID BISACETONIDE] | > 50 µg/mL | > 100 µg/mL | > 100 µg/mL | –
19 | CCCCC1(CCCC)OC(=O)[C@]2(C[C@@H](O)[C@H](O)[C@H](OC(=O)/C=C/c3ccc(O)c(O)c3)C2)O1 | 22 µg/mL (≈ 46 µM) | > 25 µg/mL | 2 µg/mL (≈ 4.18 µM) | –
20 | CC[C@H]1OC(=O)[C@]2(C[C@@H](O)[C@H](O)[C@H](OC(=O)/C=C/c3ccc(O)c(O)c3)C2)O1 | 20 µg/mL (≈ 50.7 µM) | > 12.5 µg/mL | 1.1 µg/mL (≈ 2.79 µM) | –
21 | CC1(C)OC(=O)[C@@]2(C=C[C@@H](OC(=O)/C=C/c3ccc(O)c(O)c3)[C@H](O)C2)O1 | 18 µg/mL (≈ 47.8 µM) | > 100 µg/mL | 1.3 µg/mL (≈ 3.45 µM) | 50 µg/mL
22 | CC(=O)Oc1ccc(/C=C/C(=O)O[C@@H]2C[C@]3(C=C[C@H]2O)OC(C)(C)OC3=O)cc1OC(C)=O | > 50 µg/mL | > 100 µg/mL | 1.8 µg/mL (≈ 3.91 µM) | 50 µg/mL
